CHO parental Ca = counter-screen for OX1R antagonists: effect in parental CHO cells; parental CHO-K1, ATP-induced calcium, Fluo-8 fluorescence; 0.63% of 330,000 active; inhibition, % at 5.6 µM; AID 463079;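 active = inhibition above that plate's mean sample inhibition plus 3 SD, cut at about 26% in these data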
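Material: Parental CHO cells | Reagent: ATP | Compound dosing: Single nominal dose of 5.6 µM per compound | Detection: Intracellular calcium via Fluo-8 no-wash fluorescent dye | Read-out: % inhibition of ATP-induced calcium mobilization | Benchmarks: Low control ATP plus DMSO, high control DMSO only | Replicates: Singlicate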
OX1R antag-1 = antagonists of human orexin 1 receptor | O43613 | CHO/OX1R cells, Fluo-8 calcium fluorescence, orexin A | inhibition, % at 5 µM | 0.43% of 330,000 active | AID 434989;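 active = inhibition above its plate's threshold, mean inhibition of all tested compounds on the plate plus 3 SD, cut at about 37% in these data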
Target sequence (O43613 whole entry, looked up): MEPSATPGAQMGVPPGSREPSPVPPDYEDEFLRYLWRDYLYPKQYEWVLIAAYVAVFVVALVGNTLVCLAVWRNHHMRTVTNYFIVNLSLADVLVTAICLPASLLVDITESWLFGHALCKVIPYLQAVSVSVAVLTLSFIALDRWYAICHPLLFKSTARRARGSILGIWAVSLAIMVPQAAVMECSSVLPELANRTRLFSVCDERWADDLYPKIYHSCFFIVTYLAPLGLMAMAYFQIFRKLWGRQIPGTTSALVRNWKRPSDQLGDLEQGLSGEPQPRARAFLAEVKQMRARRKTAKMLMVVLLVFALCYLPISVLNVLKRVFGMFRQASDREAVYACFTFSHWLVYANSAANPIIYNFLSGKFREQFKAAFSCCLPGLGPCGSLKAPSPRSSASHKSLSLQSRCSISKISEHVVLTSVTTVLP
GPR7 antag = antagonists of human GPR7 (neuropeptides B/W receptor 1); P48145; GPR7-expressing cells, fluorescence antagonist assay; inhibition, % at 4.4 µM; 1.1% of 290,000 active; AID 1861; in the data active = inhibition above about 16%, passing the limit was not always enough;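 also: cells stimulated with the agonist NPW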
OX1R antag-2 = antagonists of human orexin 1 receptor (OX1R) | inhibition, % at 6.6 µM | 1.8% of 330,000 active | OX1R-expressing cells, FRET antagonist read-out | O43613; in the data active = inhibition mostly above about 38%, no sharp cut-off; inactive = mostly below about 40%
GalR3 antag = blocks the human galanin receptor 3; O60755; HEK293 GalR3-CNG cAMP membrane potential fluorescence; galR3 body fused to GalR1 C-terminus; inhibition, % at 3 µM; 0.44% of 360,000 active; AID 651719;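 active = inhibition above the screen-wide average plus 3 SD, cut at about 13% in these data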;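 also: forskolin and galanin both at EC90 stimulate the cells; cAMP rise reported by CNG channel membrane potential dye signal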
GPR7 antag cf = human GPR7 antagonism, confirmation assay. AID 1952. inhibition, % at 4.4 µM. 52% of 2,400 active. GPR7-expressing cells, calcium fluorescence antagonist mode. shares compounds with GPR7 antag; in the data active = inhibition above about 24%;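 also: stimulated with the GPR7 agonist NPW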
MCHR1 antag = counter-screen for GPR7 antagonists: antagonists of human MCHR1; inhibition, % at 4.4 µM; AID 2148; shares compounds with GPR7 antag; 62% of 2,400 active; MCHR1-expressing cells, fluorescence antagonist assay; in the data active = inhibition above about 22%
Numbers stand for hits. Most compounds without a hit are left out; they make up all but 3.1% or so of the library.

For O=C(Nc1ccc(C(=O)O)cc1)Nc1cccc2ccccc12 the results were CHO parental Ca inactive, OX1R antag-1 inactive, GPR7 antag inactive, OX1R antag-2 inactive and GalR3 antag inactive.
N=c1n(Cc2ccccc2)c2ccccc2n1CC(O)COc1ccc(Cl)cc1Cl (stereo not drawn) was read as GPR7 antag 28, GalR3 antag inactive, GPR7 antag cf 77 and MCHR1 antag 98.
For CCCCN1C(=O)C(CC(=O)NCCc2ccccn2)CC(C(=O)N(CC)CC)=C1C (stereo not drawn) the results were GalR3 antag inactive.
For CN1CCCCC(NC(=O)c2ccc(F)cc2)C1=O (stereo not drawn) the results were GalR3 antag inactive.
Cc1ccc([N+](=O)[O-])cc1NC(=O)CN(C(=O)c1ccccc1Cl)C1CCCCC1 was read as CHO parental Ca inactive, OX1R antag-1 inactive, GPR7 antag 36, OX1R antag-2 inactive, GalR3 antag inactive, GPR7 antag cf 39 and MCHR1 antag 41.
Screening CC(C)c1ccc(C(=O)Nc2nnc(S(=O)(=O)N3CCCCC3)s2)cc1 returned CHO parental Ca inactive, OX1R antag-1 inactive, GPR7 antag 67, OX1R antag-2 inactive, GalR3 antag inactive, GPR7 antag cf inactive and MCHR1 antag 27.
CCOC(=O)C(C)Oc1cccc2c(=O)n(CC(=O)NCc3ccccc3)ccc12 (stereo not drawn) was read as CHO parental Ca inactive, OX1R antag-1 inactive, GPR7 antag 22, OX1R antag-2 inactive, GalR3 antag inactive, GPR7 antag cf inactive and MCHR1 antag inactive.
COc1ccc(C(CNC(=O)COc2ccc(Cl)c(C)c2)N2CCCCC2)cc1 (stereo not drawn) was read as CHO parental Ca inactive, OX1R antag-1 inactive, GPR7 antag 28.3, OX1R antag-2 inactive, GalR3 antag inactive, GPR7 antag cf 30.0 and MCHR1 antag inactive.
`Cc1cccc(OCC(O)Cn2c(=N)n(Cc3ccccc3)c3ccccc32)c1` (stereo not drawn) gave CHO parental Ca inactive, OX1R antag-1 inactive, GPR7 antag 31, OX1R antag-2 inactive, GalR3 antag inactive, GPR7 antag cf 36 and MCHR1 antag 69.
CCN(c1ccccc1)S(=O)(=O)c1ccc(C(=O)Nc2ccncc2)cc1 was read as CHO parental Ca inactive, OX1R antag-1 inactive, OX1R antag-2 inactive and GalR3 antag inactive.
Screening Cc1ccc(S(=O)(=O)N(c2cccc(C(F)(F)F)c2)C2C=CS(=O)(=O)C2)cc1 (stereo not drawn) returned CHO parental Ca inactive, OX1R antag-1 inactive, GPR7 antag 23, OX1R antag-2 inactive, GalR3 antag inactive, GPR7 antag cf inactive and MCHR1 antag inactive.
For C[C@H](O)[C@@H]1C(=O)N2CCc3c([nH]c4cccc(-c5ccccc5)c34)[C@@H]2C[C@@H]1N(C)C(=O)c1ccco1 the results were GalR3 antag inactive.
CCn1ncc(CN2CCC(C(=O)Nc3cccc(-c4cccc(F)c4)c3)CC2)c1C was read as CHO parental Ca inactive, OX1R antag-1 inactive, GPR7 antag inactive, OX1R antag-2 inactive and GalR3 antag inactive.
For Cc1cc(C)c(S(=O)(=O)NC2CC(C)(C)NC(C)(C)C2)cc1C the results were CHO parental Ca inactive, OX1R antag-1 inactive, GPR7 antag 101, OX1R antag-2 inactive, GalR3 antag inactive, GPR7 antag cf inactive and MCHR1 antag inactive.
For CCCc1c(-c2cccc(Br)c2)ncn1CCc1ccccc1OC the results were GalR3 antag inactive.
Screening O=C(COC(=O)c1c(F)cccc1F)Nc1cccc(S(=O)(=O)N2CCCCC2)c1 returned GalR3 antag inactive.
`Cc1ccc(C(=O)N/N=C\c2ccc(-c3ccc([N+](=O)[O-])cc3)o2)cn1` gave CHO parental Ca inactive, OX1R antag-1 inactive, GPR7 antag inactive, OX1R antag-2 inactive and GalR3 antag inactive.
O=[N+]([O-])c1ccc(-c2ccc(S(=O)(=O)N3CCOCC3)cc2)cc1 was read as CHO parental Ca inactive, OX1R antag-1 inactive, GPR7 antag inactive, OX1R antag-2 inactive and GalR3 antag inactive.
COc1ccc(C(=O)Nc2nnc(S(=O)(=O)N(C)Cc3ccccc3)s2)cc1 was read as CHO parental Ca inactive, OX1R antag-1 inactive, GPR7 antag 41, OX1R antag-2 inactive, GalR3 antag inactive, GPR7 antag cf inactive and MCHR1 antag 31.
Screening Nc1nc(N)nc(-c2ccccc2-c2nc(N)nc(N)n2)n1 returned CHO parental Ca inactive, OX1R antag-1 inactive, GPR7 antag inactive, OX1R antag-2 inactive, GalR3 antag inactive, GPR7 antag cf inactive and MCHR1 antag inactive.
`N#Cc1c(N2CCCCC2)nc(N2CCCCC2)c2c1CCN(Cc1ccccc1)C2` gave CHO parental Ca inactive, OX1R antag-1 inactive, GPR7 antag 46, OX1R antag-2 inactive, GalR3 antag inactive, GPR7 antag cf inactive and MCHR1 antag inactive.
For COc1ccccc1CCNC(C)CCc1ccc(O)cc1 (stereo not drawn) the results were CHO parental Ca inactive, OX1R antag-1 inactive, GPR7 antag inactive, OX1R antag-2 inactive and GalR3 antag inactive.
`Cc1ccccc1NC(=O)C1CCCN(c2ncnc3onc(-c4ccc(F)cc4)c23)C1` (stereo not drawn) gave CHO parental Ca inactive, OX1R antag-1 inactive, GPR7 antag 28, OX1R antag-2 inactive, GalR3 antag inactive, GPR7 antag cf 28 and MCHR1 antag inactive.
Screening CN1CCN(c2ncnc3c2ncn3[C@H]2CN(C)C[C@@H](CO)O2)CC1 returned GalR3 antag inactive.
CCOc1ccccc1-n1c(C)nc2cc(C(=O)O)ccc21 was read as CHO parental Ca inactive, OX1R antag-1 inactive, GPR7 antag 28, OX1R antag-2 inactive, GalR3 antag inactive, GPR7 antag cf inactive and MCHR1 antag inactive.
Screening Cc1ccc(S(=O)(=O)N/N=C/c2ccc(OC3CSC3)cc2)cc1 returned CHO parental Ca 56, OX1R antag-1 84, GPR7 antag 34, OX1R antag-2 inactive, GalR3 antag inactive, GPR7 antag cf 89 and MCHR1 antag 84.
For COc1ccc(Nc2ccc(Nc3ccc(OC)cc3)nn2)cc1 the results were CHO parental Ca inactive, OX1R antag-1 inactive, GPR7 antag 92, OX1R antag-2 inactive, GalR3 antag inactive, GPR7 antag cf 85 and MCHR1 antag 89.
For CC1(C)CSC(=NCc2ccccc2)N1C(=O)c1cccc([N+](=O)[O-])c1 the results were CHO parental Ca inactive, OX1R antag-1 inactive, GPR7 antag 71, OX1R antag-2 inactive, GalR3 antag inactive, GPR7 antag cf 75 and MCHR1 antag 82.
Screening Cc1c(C(=O)N2CCN(c3ccccn3)CC2)sc2ncnc(N3CCN(c4ccccc4)CC3)c12 returned CHO parental Ca inactive, OX1R antag-1 inactive, GPR7 antag inactive, OX1R antag-2 inactive and GalR3 antag inactive.

Bioassay records from PubChem BioAssay.
